System: U2OS
Test: Multiplex assay against U2OS
Format: toxicity, cell-based
Conditions: human
Method in brief: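 Live cells carried four stains from seeding: Hoechst33342, BioTracker Green Microtubule Cytoskeleton Dye, MitoTracker Red and Annexin V Alexa Fluor 680. They were imaged on a CQ1 microscope at 37°C and 5% CO2 after compound addition. Using CellPathfinder machine-learning gating, cells were split into Hoechst high-intensity objects or normal cells, normal cells into healthy, pyknosed or fragmented nuclei, and pyknosed cells into mitotic or apoptotic; tubulin, mitochondrial-mass and membrane-permeability phenotypes are per cents of healthy-nucleus cells.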

[1] = 12 h, 1 µM, compound concentration 1 uM, replicate 1
[2] = 12 h, 1 µM, compound concentration 1 uM, replicate 2
[3] = 12 h, 10 µM, compound concentration 10 uM, replicate 1
[4] = 12 h, 10 µM, compound concentration 10 uM, replicate 2
[5] = 24 h, 1 µM, compound concentration 1 uM, replicate 1
[6] = 24 h, 1 µM, compound concentration 1 uM, replicate 2
[7] = 24 h, 10 µM, compound concentration 10 uM, replicate 1
[8] = 24 h, 10 µM, compound concentration 10 uM, replicate 2
[9] = 48 h, 1 µM, compound concentration 1 uM, replicate 1
[10] = 48 h, 1 µM, compound concentration 1 uM, replicate 2
[11] = 48 h, 10 µM, compound concentration 10 uM, replicate 1
[12] = 48 h, 10 µM, compound concentration 10 uM, replicate 2

COc1c(C)cc(NC(=O)c2nn(Cc3ccc(F)cc3)c3c2CN(C(=O)c2ccc[nH]2)C[C@]3(C)C(N)=O)cc1C
Population Apoptotic (%) [1]: 65%
Population Fragmented Nuclei (%) [1]: 22%
Population Healthy Nuclei (%) [1]: 65%
Population Hoechst High Intensity Objects (%) [1]: 2%
Population Membrane Permeable-Phenotype (%) [1]: 8%
Population Mitochondria Different-Phenotype (%) [1]: 3%
Population Mitotic Cells (%) [1]: 34%
Population Normal (%) [1]: 97%
Population Pyknosed Nuclei (%) [1]: 12%
Population Tubulin-Different-Phenotype (%) [1]: 5%
Total Cell Count [1]: 247
Population Apoptotic (%) [2]: 83%
Population Fragmented Nuclei (%) [2]: 21%
Population Healthy Nuclei (%) [2]: 72%
Population Mitochondria Different-Phenotype (%) [2]: 12%
Population Mitotic Cells (%) [2]: 16%
Population Pyknosed Nuclei (%) [2]: 6%
Population Tubulin-Different-Phenotype (%) [2]: 9%
Total Cell Count [2]: 102
Population Apoptotic (%) [3]: 33%
Population Fragmented Nuclei (%) [3]: 26%
Population Healthy Nuclei (%) [3]: 43%
Population Hoechst High Intensity Objects (%) [3]: 9%
Population Membrane Permeable-Phenotype (%) [3]: 77%
Population Mitochondria Different-Phenotype (%) [3]: 90%
Population Mitotic Cells (%) [3]: 66%
Population Normal (%) [3]: 90%
Population Pyknosed Nuclei (%) [3]: 29%
Population Tubulin-Different-Phenotype (%) [3]: 95%
Total Cell Count [3]: 223
Population Apoptotic (%) [4]: 60%
Population Fragmented Nuclei (%) [4]: 11%
Population Healthy Nuclei (%) [4]: 66%
Population Hoechst High Intensity Objects (%) [4]: 8%
Population Membrane Permeable-Phenotype (%) [4]: 54%
Population Mitochondria Different-Phenotype (%) [4]: 97%
Population Mitotic Cells (%) [4]: 39%
Population Normal (%) [4]: 91%
Population Pyknosed Nuclei (%) [4]: 21%
Population Tubulin-Different-Phenotype (%) [4]: 100%
Total Cell Count [4]: 119
Population Apoptotic (%) [5]: 67%
Population Fragmented Nuclei (%) [5]: 16%
Population Healthy Nuclei (%) [5]: 71%
Population Hoechst High Intensity Objects (%) [5]: 5%
Population Membrane Permeable-Phenotype (%) [5]: 8%
Population Mitochondria Different-Phenotype (%) [5]: 6%
Population Mitotic Cells (%) [5]: 32%
Population Normal (%) [5]: 94%
Population Pyknosed Nuclei (%) [5]: 12%
Population Tubulin-Different-Phenotype (%) [5]: 7%
Total Cell Count [5]: 265
Population Apoptotic (%) [6]: 61%
Population Fragmented Nuclei (%) [6]: 17%
Population Healthy Nuclei (%) [6]: 70%
Population Hoechst High Intensity Objects (%) [6]: 0%
Population Membrane Permeable-Phenotype (%) [6]: 7%
Population Mitochondria Different-Phenotype (%) [6]: 2%
Population Mitotic Cells (%) [6]: 38%
Population Normal (%) [6]: 99%
Population Pyknosed Nuclei (%) [6]: 11%
Population Tubulin-Different-Phenotype (%) [6]: 6%
Total Cell Count [6]: 111
Population Apoptotic (%) [7]: 66%
Population Fragmented Nuclei (%) [7]: 26%
Population Healthy Nuclei (%) [7]: 41%
Population Hoechst High Intensity Objects (%) [7]: 12%
Population Membrane Permeable-Phenotype (%) [7]: 46%
Population Mitochondria Different-Phenotype (%) [7]: 92%
Population Mitotic Cells (%) [7]: 33%
Population Normal (%) [7]: 87%
Population Pyknosed Nuclei (%) [7]: 31%
Population Tubulin-Different-Phenotype (%) [7]: 94%
Total Cell Count [7]: 216
Population Apoptotic (%) [8]: 65%
Population Fragmented Nuclei (%) [8]: 13%
Population Healthy Nuclei (%) [8]: 53%
Population Hoechst High Intensity Objects (%) [8]: 7%
Population Membrane Permeable-Phenotype (%) [8]: 49%
Population Mitochondria Different-Phenotype (%) [8]: 91%
Population Mitotic Cells (%) [8]: 34%
Population Normal (%) [8]: 92%
Population Pyknosed Nuclei (%) [8]: 33%
Population Tubulin-Different-Phenotype (%) [8]: 91%
Total Cell Count [8]: 123
Population Apoptotic (%) [9]: 79%
Population Fragmented Nuclei (%) [9]: 18%
Population Healthy Nuclei (%) [9]: 68%
Population Hoechst High Intensity Objects (%) [9]: 2%
Population Membrane Permeable-Phenotype (%) [9]: 4%
Population Mitochondria Different-Phenotype (%) [9]: 3%
Population Mitotic Cells (%) [9]: 20%
Population Normal (%) [9]: 97%
Population Pyknosed Nuclei (%) [9]: 13%
Population Tubulin-Different-Phenotype (%) [9]: 2%
Total Cell Count [9]: 365
Population Apoptotic (%) [10]: 84%
Population Fragmented Nuclei (%) [10]: 15%
Population Healthy Nuclei (%) [10]: 70%
Population Hoechst High Intensity Objects (%) [10]: 5%
Population Membrane Permeable-Phenotype (%) [10]: 9%
Population Mitochondria Different-Phenotype (%) [10]: 4%
Population Mitotic Cells (%) [10]: 15%
Population Normal (%) [10]: 94%
Population Tubulin-Different-Phenotype (%) [10]: 5%
Total Cell Count [10]: 152
Population Apoptotic (%) [11]: 84%
Population Fragmented Nuclei (%) [11]: 31%
Population Healthy Nuclei (%) [11]: 24%
Population Hoechst High Intensity Objects (%) [11]: 17%
Population Membrane Permeable-Phenotype (%) [11]: 69%
Population Mitochondria Different-Phenotype (%) [11]: 85%
Population Mitotic Cells (%) [11]: 15%
Population Normal (%) [11]: 82%
Population Pyknosed Nuclei (%) [11]: 44%
Population Tubulin-Different-Phenotype (%) [11]: 90%
Total Cell Count [11]: 212
Population Apoptotic (%) [12]: 87%
Population Fragmented Nuclei (%) [12]: 22%
Population Healthy Nuclei (%) [12]: 47%
Population Hoechst High Intensity Objects (%) [12]: 9%
Population Membrane Permeable-Phenotype (%) [12]: 50%
Population Mitochondria Different-Phenotype (%) [12]: 81%
Population Mitotic Cells (%) [12]: 12%
Population Normal (%) [12]: 90%
Population Pyknosed Nuclei (%) [12]: 29%
Population Tubulin-Different-Phenotype (%) [12]: 80%
Total Cell Count [12]: 150
